Measured values gathered from unrelated publications.
Compare with care: the assays were run in different laboratories.
Target: Cyclin-G-associated kinase (GAK, Homo sapiens, UniProt O14976)
Residues used in one study (O14976 1-1311): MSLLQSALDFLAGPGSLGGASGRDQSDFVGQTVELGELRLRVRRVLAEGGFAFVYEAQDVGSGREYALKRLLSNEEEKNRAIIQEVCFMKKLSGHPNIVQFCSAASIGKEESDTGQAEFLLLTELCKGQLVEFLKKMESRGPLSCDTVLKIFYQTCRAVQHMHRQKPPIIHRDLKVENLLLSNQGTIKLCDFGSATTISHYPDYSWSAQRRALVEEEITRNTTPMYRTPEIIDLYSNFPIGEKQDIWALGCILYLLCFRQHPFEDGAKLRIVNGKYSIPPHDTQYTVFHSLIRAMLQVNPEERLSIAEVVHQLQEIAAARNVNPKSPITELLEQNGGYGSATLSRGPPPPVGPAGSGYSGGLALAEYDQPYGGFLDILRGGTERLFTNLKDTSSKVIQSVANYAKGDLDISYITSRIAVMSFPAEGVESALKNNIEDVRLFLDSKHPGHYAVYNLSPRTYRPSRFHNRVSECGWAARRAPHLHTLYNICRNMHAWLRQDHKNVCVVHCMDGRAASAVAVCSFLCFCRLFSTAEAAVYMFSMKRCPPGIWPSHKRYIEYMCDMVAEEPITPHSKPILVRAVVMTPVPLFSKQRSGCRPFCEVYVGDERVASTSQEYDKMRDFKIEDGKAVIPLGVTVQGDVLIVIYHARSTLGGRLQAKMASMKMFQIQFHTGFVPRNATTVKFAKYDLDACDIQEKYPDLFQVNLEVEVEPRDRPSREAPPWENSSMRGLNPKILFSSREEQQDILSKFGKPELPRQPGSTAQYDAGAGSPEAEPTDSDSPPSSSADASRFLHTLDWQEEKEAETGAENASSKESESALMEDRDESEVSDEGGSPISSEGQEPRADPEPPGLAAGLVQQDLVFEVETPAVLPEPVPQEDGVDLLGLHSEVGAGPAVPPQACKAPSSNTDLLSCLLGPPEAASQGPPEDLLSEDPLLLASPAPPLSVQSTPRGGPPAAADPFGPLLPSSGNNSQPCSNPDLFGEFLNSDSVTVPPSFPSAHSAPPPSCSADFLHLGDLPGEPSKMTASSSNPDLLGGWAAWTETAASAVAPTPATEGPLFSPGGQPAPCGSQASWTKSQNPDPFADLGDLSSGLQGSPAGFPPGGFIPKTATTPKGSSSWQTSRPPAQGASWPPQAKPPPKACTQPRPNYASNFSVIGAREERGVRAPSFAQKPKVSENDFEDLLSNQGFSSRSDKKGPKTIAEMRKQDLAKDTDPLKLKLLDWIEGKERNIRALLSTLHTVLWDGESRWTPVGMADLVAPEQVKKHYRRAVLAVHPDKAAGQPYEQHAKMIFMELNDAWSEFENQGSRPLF

For `c1cnn2ncc(-c3ccnc(N4CCC45COC5)n3)c2c1`, the remaining binding was 56% (binding; 1 µM).
`COc1ncc2cc3ccccc3nc2c1C#N` has a remaining binding of 87% (cell-free assay, competition with immobilised ligand; 5 µM).
`COc1ccnn2ncc(-c3ccnc(N(C)C)n3)c12` has a remaining binding of 73% (binding; 1 µM).
`O=C(c1ccc(Nc2nccc(-c3cc4ccccc4s3)n2)cc1)N1CCC(N2CCCC2)CC1` has a remaining binding of 34% (binding, competition with immobilised ligand; 1 µM).
With `Nc1ncc2c(n1)-c1c([nH]c3ccc(C#CC4CC4)cc13)CCCC2` the remaining binding was 88% (binding, competition with immobilised ligand; 1 µM).
For `O=C(NCC1CCOCC1)c1n[nH]cc1NC(=O)c1c(F)cccc1F`, the remaining binding was 88% (binding, competition with immobilised ligand; 1 µM).
With `C[C@@H]1CN(c2cc(-c3nn(C)c4ccc(OC5(C)CC5)cc34)ncn2)C[C@H](C)O1` the remaining binding was 86% (cell-free assay, competition with immobilised ligand; 1 µM).
For `CN(C)c1ncc(F)c(-c2cnn3ncccc23)n1`, the remaining binding was 100% (binding; 1 µM).
For `O=C(NC[C@@H]1[C@H]2CN(C(=O)OCc3cc(C(F)(F)F)cc(C(F)(F)F)c3)C[C@@H]12)c1ccc2[nH]nnc2c1`, the remaining binding was 91% (cell-free assay, competition with immobilised ligand; 1 µM).
The remaining binding of `Cc1cnn2ncc(-c3ccnc(N(C)C)n3)c2c1` is reported as 52% (binding; 1 µM).
For `O=C(c1ccc(Nc2ncc(Cl)c(-c3ccc(Cl)s3)n2)cc1)N1CCC(N2CCCC2)CC1`, the remaining binding was 23% (binding, competition with immobilised ligand; 1 µM).
For `CN(CCCC(F)(F)F)c1nccc(-c2cnn3ncccc23)n1`, the remaining binding was 100% (binding; 1 µM).
`O=C(O)c1cc(-c2ccc(C3CCNCC3)cc2)c2ccc(-c3ccc(C(F)(F)F)cc3)cc2c1` has a remaining binding of 100% (cell-free assay, competition with immobilised ligand; 1 µM).
For `F[C@@H]1CCN(c2nccc(-c3cnn4ncccc34)n2)C1`, the remaining binding was 85% (binding; 1 µM).
`CC(C)(O)c1cncc(-c2nc3ccc(F)cc3n2C2CC2)c1` gave a remaining binding of 100% (cell-free assay, competition with immobilised ligand; 1 µM).
With `CNC(=O)[C@@H]1CC[C@@H](n2c(-c3ccc4cnccc4c3)nc3ccc(C(=O)NCc4cccc(C(N)=O)c4)cc32)C1` the remaining binding was 100% (binding, competition with immobilised ligand; 1 µM).
For `Cc1cc(C)c(-n2ccn3nc(-c4cccnc4)cc23)cc1NC(=O)c1cc(C#N)cc(S(F)(F)(F)(F)F)c1`, the remaining binding was 83.3% (cell-free assay, competition with immobilised ligand; 0.1 µM).
`C[C@@H]1CCN(c2nccc(-c3cnn4ncccc34)n2)C1` gave a remaining binding of 40% (binding; 1 µM).
With `Cn1nc(C(F)(F)F)cc1-c1cnc(N2CCc3cc(S(=O)(=O)Nc4c(F)cc(Cl)cc4F)cc(N4CCCC4=O)c32)nc1` the remaining binding was 94% (cell-free assay, competition with immobilised ligand; 1 µM).
With `COc1cnc(Nc2cccc(S(N)(=O)=O)c2)nc1N1CCN(c2ccccc2)C(=O)C1` the remaining binding was 57% (binding, competition with immobilised ligand; 1 µM).
With `O=C(c1ccc(Nc2ncc(Cl)c(-c3cc4ccccc4s3)n2)cc1)N1CCC(N2CCCC2)CC1` the remaining binding was 48% (binding, competition with immobilised ligand; 1 µM).
The remaining binding of `Cn1nc(C(=O)NCc2ccc(C(=O)O)cc2)cc1-c1ccc2[nH]ccc2c1` is reported as 90% (cell-free assay, competition with immobilised ligand; 0.1 µM).
